Laboratory results taken from ChEMBL document CHEMBL4382285, “Discovery of Novel Retigabine Derivatives as Potent KCNQ4 and KCNQ5 Channel Agonists with Improved Specificity” (ACS Med Chem Lett, 2019).
Activity calls are given as the source filed them. The rule behind the calls is not given here.

Columns and labels:
Assay type in all cases: cell-based
[1] = target: T1, Potassium voltage-gated channel subfamily KQT member 1 (Homo sapiens, UniProt P51787); test: Activity at human KCNQ1 expressed in CHOK1 cells assessed as ratio of amplitude of outward current in presence of test compound to amplitude of outward current in absence of test compound at 10 uM at +60 mV by whole cell patch clamp assay
T1 sequence (P51787 whole entry): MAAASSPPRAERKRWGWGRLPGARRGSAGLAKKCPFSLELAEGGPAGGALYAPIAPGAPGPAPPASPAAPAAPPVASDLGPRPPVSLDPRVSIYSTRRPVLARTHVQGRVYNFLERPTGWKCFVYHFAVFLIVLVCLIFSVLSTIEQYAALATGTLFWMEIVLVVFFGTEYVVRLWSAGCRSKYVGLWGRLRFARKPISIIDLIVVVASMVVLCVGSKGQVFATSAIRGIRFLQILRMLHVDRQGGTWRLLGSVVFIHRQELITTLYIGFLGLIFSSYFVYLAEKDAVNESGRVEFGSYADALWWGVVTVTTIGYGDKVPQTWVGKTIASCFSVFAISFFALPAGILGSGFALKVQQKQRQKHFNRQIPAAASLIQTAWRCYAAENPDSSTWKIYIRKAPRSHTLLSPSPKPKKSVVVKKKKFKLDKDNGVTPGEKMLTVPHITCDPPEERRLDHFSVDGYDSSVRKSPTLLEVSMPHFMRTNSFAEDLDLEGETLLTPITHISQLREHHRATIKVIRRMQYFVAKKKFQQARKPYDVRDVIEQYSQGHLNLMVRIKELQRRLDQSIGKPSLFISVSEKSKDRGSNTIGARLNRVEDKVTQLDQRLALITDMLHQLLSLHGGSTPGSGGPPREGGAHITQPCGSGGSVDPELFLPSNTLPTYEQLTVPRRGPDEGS
In short: (§1)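 CHO-K1 cells individually transfected with a single KCNQ subtype; whole-cell voltage clamp. Held at −80 mV, stepped from −90 to +60 mV in 10 mV increments (1500 ms), then to −120 mV for 500 ms. Outward current at −10 or +60 mV measured before (I0) and after (I) 10 μM compound; I/I0 >1 counts as activation. More than four cells per compound.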

[2] = target: T2, Potassium voltage-gated channel subfamily KQT member 4 (Homo sapiens) (UniProt P56696); test: Activity at human KCNQ4 expressed in CHOK1 cells assessed as ratio of amplitude of outward current in presence of test compound to amplitude of outward current in absence of test compound at 10 uM at -10 mV by whole cell patch clamp assay
T2 sequence (whole entry): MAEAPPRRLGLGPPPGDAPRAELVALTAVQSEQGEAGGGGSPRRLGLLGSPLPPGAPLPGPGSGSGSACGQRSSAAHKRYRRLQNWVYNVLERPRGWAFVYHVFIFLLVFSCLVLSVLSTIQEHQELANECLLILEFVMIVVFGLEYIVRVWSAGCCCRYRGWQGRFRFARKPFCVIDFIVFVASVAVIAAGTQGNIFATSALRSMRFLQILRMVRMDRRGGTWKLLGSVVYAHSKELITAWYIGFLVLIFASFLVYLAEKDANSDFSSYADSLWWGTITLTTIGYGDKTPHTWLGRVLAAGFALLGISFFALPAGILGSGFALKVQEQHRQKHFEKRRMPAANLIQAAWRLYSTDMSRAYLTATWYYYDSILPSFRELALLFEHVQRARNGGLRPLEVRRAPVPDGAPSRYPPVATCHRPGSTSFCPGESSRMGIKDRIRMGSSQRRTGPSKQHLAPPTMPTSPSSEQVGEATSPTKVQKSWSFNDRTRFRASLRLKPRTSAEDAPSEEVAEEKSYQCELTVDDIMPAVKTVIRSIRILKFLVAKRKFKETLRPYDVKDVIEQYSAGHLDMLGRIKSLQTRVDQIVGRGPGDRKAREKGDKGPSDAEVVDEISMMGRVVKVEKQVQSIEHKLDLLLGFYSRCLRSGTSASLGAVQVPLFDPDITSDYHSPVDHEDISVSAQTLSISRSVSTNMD
In short: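 CHO-K1 cells expressing the channel, whole-cell voltage clamp, compound at 10 μM. Read-out is the outward current ratio I/I0 with and without compound, taken at −10 mV. I/I0 > 1 counts as activation and < 1 as inhibition. More than four cells per compound.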

[3] = target: Potassium voltage-gated channel subfamily KQT member 2 (Rattus norvegicus) (UniProt O88943); test: Activity at rat homomeric KCNQ2 expressed in CHOK1 cells assessed as effect on current amplitude up to 30 uM at -10 mV by whole cell patch clamp assay
In short: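 CHO-K1 cells expressing homomeric KCNQ2, recorded by whole-cell voltage clamp. Holding potential −80 mV with step depolarizations; current amplitude at −10 mV compared before and after compound across 1–30 μM, reported as percent change in current.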

[4] = target: T3, Potassium voltage-gated channel subfamily KQT member 3 (Rattus norvegicus) (UniProt O88944); test: Activity at rat KCNQ3 expressed in CHOK1 cells assessed as ratio of amplitude of outward current in presence of test compound to amplitude of outward current in absence of test compound at 10 uM at +60 mV by whole cell patch clamp assay; in short: as §1
T3 sequence (whole entry): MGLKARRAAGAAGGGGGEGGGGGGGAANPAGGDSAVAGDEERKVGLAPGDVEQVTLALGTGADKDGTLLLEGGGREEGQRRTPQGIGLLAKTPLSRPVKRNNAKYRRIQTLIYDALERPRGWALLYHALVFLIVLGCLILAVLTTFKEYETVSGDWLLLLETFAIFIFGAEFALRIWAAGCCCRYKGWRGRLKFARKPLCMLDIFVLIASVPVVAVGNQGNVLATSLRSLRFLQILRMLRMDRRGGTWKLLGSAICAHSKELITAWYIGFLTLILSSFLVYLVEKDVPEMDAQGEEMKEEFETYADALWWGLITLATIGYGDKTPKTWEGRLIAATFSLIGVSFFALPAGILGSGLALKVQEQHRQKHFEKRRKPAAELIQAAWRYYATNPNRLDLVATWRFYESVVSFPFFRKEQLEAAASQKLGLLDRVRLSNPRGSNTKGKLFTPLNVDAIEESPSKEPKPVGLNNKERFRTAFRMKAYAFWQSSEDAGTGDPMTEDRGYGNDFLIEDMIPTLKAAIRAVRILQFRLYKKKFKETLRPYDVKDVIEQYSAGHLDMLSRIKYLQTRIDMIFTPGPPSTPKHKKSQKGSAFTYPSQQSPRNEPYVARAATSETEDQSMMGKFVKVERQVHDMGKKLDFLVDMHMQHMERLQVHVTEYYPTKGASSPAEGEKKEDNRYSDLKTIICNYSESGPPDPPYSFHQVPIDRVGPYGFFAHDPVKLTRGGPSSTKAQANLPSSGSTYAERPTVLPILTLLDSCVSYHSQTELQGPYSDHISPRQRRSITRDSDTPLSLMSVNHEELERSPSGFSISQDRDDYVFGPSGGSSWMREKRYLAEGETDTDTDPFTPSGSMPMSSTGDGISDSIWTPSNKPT

Chain of Potassium voltage-gated channel subfamily KQT member 2 (Rattus norvegicus) (O88943 whole entry): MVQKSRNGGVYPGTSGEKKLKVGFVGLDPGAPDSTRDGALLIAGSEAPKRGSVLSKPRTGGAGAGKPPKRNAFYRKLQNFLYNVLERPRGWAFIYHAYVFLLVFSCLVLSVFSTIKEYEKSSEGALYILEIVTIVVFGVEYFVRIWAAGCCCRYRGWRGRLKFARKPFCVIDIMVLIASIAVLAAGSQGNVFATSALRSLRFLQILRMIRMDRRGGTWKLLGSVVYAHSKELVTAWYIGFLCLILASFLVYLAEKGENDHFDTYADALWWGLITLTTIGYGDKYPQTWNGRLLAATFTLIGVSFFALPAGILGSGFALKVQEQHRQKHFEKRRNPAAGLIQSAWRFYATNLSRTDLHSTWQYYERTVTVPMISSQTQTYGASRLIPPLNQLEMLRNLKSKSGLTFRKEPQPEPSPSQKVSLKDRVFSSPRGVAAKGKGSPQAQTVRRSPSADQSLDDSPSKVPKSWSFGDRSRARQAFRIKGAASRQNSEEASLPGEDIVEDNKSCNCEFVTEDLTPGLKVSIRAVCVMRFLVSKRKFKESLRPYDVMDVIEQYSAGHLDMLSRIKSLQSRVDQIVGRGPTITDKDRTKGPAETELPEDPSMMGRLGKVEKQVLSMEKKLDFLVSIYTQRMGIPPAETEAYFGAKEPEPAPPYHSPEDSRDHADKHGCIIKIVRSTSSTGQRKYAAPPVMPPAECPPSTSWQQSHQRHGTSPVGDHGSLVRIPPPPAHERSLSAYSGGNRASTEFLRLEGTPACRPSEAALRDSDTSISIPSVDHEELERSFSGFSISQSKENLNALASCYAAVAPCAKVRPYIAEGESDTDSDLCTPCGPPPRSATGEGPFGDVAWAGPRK

With C#CCN(Cc1ccc(F)cc1)c1ccc(NC(=O)OCC)c(NC(=O)OCC)c1 as the compound, how does the Ratio [1] read?
Its Ratio is 1.

What about the Ratio [2] of the same compound?
The Ratio was 5.68.

What about the Activity [3] of the same compound?
The Activity was “inactive”.

What about the Ratio [4] of the same compound?
The Ratio was 1.7.
